Data taken from ChEMBL document CHEMBL1129727, “Chiral pyrrolo[2,3-d]pyrimidine and pyrimido[4,5-b]indole derivatives: structure-activity relationships of potent, highly stereoselective A1-adenosine receptor antagonists” (J Med Chem, 1996).
pKi: −log10 of the molar value. Converted amounts (≈) assume the structure as drawn.

How the values were obtained:
Adenosine receptor A1 = target: T1, Adenosine receptor A1 (Rattus norvegicus, UniProt P25099); assay: Radioligand binding assay for [3H]-PIA affinity towards Adenosine A1 receptor of rat cerebral cortical membrane
T1 sequence (P25099 whole entry): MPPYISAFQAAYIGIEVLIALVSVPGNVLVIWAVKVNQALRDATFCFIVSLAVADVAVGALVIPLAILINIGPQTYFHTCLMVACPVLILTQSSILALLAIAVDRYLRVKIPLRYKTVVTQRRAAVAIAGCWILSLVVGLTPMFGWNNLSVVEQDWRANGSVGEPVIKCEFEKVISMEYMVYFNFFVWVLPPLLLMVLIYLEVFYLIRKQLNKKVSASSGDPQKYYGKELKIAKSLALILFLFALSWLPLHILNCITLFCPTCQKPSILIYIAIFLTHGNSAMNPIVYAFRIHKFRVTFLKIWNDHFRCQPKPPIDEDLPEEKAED
In short: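 Rat cerebral cortical membranes incubated with [3H]-(R)-PIA. Nonspecific binding defined with 10 μM 2-chloroadenosine. Five to six test concentrations, each in triplicate, in at least three separate experiments. Ki calculated from inhibition of binding.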

Adenosine receptor A2a = Adenosine receptor A2a (Rattus norvegicus, UniProt P30543); assay: Radioligand binding assay for [3H]NECA affinity towards adenosine A2A receptor of rat striatum; assay type: tissue-based
In short: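 Rat striatal membranes incubated with [3H]NECA. 50 nM N6-cyclopentyladenosine present to block A1 sites. Nonspecific binding defined with 5 mM theophylline. Five to six test concentrations, each in triplicate, in at least two separate experiments. Ki derived from inhibition of binding.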

[1] = target: Adenosine receptors; A1 & A2 (Rattus norvegicus) (UniProt P29276+P25099+P30543); assay: Selectivity ratio between A1 and A2-receptors estimated as A2/A1; assay type: protein assay
[2] = Solubility in 50 mM TRIS-HCl buffer containing 1% DMSO, pH 7.4; assay type: physicochemical; conditions: read-out: S
In short: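 Bruns–Fergus biochemical method. 10 mM DMSO stock diluted 1:100 into 50 mM Tris-HCl pH 7.4, shaken overnight at room temperature, centrifuged and filtered through cotton. Serial dilutions of the saturated supernatant tested in an A1 [3H]CHA binding assay (KD 1 nM).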

[3] = Solubility in 50 mM TRIS-HCl buffer containing 2.5% DMSO, pH 7.4; assay type: physicochemical; conditions: read-out: S
In short: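 A 10 mM DMSO stock was diluted 1:40 into 50 mM TRIS-HCl, pH 7.4 (2.5% DMSO), then shaken overnight at room temperature to equilibrium. After centrifugation, the supernatant was filtered and serially diluted. Dilutions were tested in an A1 binding assay with [3H]CHA (KD 1 nM).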

[4] = Partition coefficient (logP); assay type: physicochemical; conditions: octanol/water
[5] = target: T2, Adenosine receptor A2b (Rattus norvegicus) (UniProt P29276); assay: Antagonistic binding affinity for rat Adenosine A2B receptor
T2 sequence (whole entry): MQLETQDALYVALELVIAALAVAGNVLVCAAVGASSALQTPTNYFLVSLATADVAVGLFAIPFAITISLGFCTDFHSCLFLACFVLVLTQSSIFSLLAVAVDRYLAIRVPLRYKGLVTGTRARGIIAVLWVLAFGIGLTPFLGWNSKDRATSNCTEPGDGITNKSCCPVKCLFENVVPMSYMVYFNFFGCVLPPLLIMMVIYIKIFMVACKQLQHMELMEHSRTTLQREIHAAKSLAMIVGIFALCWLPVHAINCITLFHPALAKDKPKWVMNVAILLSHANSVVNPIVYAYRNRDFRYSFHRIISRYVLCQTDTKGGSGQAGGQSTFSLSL

[6] = target: T3, Adenosine receptor A3 (Rattus norvegicus) (UniProt P28647); assay: Percent inhibition of binding to rat Adenosine A3 receptor at 10 uM
T3 sequence (whole entry): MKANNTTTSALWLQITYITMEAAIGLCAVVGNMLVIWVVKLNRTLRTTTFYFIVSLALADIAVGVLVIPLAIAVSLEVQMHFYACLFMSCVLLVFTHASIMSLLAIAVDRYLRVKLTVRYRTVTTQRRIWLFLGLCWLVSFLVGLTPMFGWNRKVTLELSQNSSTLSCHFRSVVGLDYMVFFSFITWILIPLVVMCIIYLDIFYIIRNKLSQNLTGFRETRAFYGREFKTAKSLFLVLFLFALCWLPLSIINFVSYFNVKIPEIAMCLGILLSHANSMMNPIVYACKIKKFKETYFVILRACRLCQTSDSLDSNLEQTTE

[7] = target: Adenosine receptor A2a (Rattus norvegicus) (UniProt P30543); assay: Antagonism of NECA-stimulated adenylate cyclase at Adenosine A2A receptor in rat PC12 cell membranes
Sequence of Adenosine receptor A2a (Rattus norvegicus) (P30543 whole entry): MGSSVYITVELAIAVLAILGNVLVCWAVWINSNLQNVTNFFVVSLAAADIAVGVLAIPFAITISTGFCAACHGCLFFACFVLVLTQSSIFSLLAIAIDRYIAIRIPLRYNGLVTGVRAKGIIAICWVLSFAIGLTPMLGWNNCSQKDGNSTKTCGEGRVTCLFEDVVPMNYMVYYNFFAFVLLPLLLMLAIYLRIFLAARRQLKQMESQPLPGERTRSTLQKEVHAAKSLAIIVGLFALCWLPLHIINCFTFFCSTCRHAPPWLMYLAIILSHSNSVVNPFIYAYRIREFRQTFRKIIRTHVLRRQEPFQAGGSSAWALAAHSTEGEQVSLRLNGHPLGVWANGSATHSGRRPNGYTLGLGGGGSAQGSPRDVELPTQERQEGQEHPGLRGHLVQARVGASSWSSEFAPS

Sequence of Adenosine receptor A2a (P30543 whole entry): as above
Sequence of Adenosine receptors; A1 & A2 (Rattus norvegicus) (P30543 whole entry, looked up, one chain of several): as the sequence (P30543 whole entry) above

Row | Structure (SMILES) | pKi (Adenosine receptor A1) | pKi (Adenosine receptor A2a) | Selectivity ratio [1] | other results
1 | Cc1c(C)n([C@H](C)c2ccccc2)c2nc(-c3ccccc3)nc(O)c12 | 5.53 | < 4.52 |  | Selectivity [1]: > 10
2 | CC(c1ccccc1)N1C(=O)C2(CCCC2)c2c(O)ncnc21 (configuration not stated) |  | 4.05 |  | Selectivity [1]: 26
3 | C[C@@H](c1ccccc1)n1c2ccccc2c2c(N)nc(-c3ccccc3)nc21 | 7.19 | < 4.52 |  | 
4 | C[C@H](c1ccccc1)n1c2ccccc2c2c(O)nc(-c3ccccc3)nc21 | < 4.52 | < 4.52 |  | 
5 | Cc1c(C)n([C@@H](C)c2ccccc2)c2nc(-c3ccccc3)[nH]c(=O)c12 | < 4.52 | < 4.52 |  | 
6 | COc1ccc(-c2nc(N)c3c(C)c(C)n([C@H](C)c4ccccc4)c3n2)cc1 | 7.00 | < 5.00 | > 99 | 
7 | O=C1Nc2ncnc(O)c2C12CCCC2 |  |  |  | Selectivity [1]: 2.7
8 | Cc1c(C)n([C@H](C)c2ccccc2)c2nc(-c3ccc(Cl)c(Cl)c3)nc(N)c12 | 6.48 | < 4.52 | > 91 | 
9 | Cc1c(C)n([C@@H](C)c2ccccc2)c2nc(-c3ccc(Cl)c(Cl)c3)nc(N)c12 | 5.74 |  | > 17 | 
10 | Cc1c(C)n([C@@H](C)c2ccccc2)c2ncnc(N[C@@H](C)c3ccccc3)c12 |  | < 4.52 |  | 
11 | O=C1N(c2ccccc2)c2nc[nH]c(=O)c2C12CCCC2 | 5.89 | 4.76 |  | 
12 | Cc1c(C)n([C@@H](C)c2ccccc2)c2nc(-c3ccc(Cl)cc3)nc(N)c12 | 6.06 | < 4.52 | > 34 | 
13 | Cc1c(C)n([C@H](C)c2ccccc2)c2nc(-c3ccccc3Cl)nc(N)c12 | 8.02 | 5.28 | 537 | 
14 | Cc1nc2nc(-c3ccccc3)[nH]c(N[C@H](C)c3ccccc3)c-2c1C | 8.17 | < 4.52 |  | solubility [2]: 1.5 µM (≈ 0.514 µg/mL); solubility [3]: 5.9 µM (≈ 2.02 µg/mL); Selectivity [1]: > 4480; logP [4]: 3.5
15 | O=C1N(c2ccccc2)c2ncnc(O)c2C12CCCC2 |  |  |  | Selectivity [1]: 13
16 | Nc1nc(-c2ccccc2)nc2c1c1ccccc1n2-c1ccccc1 | 7.66 | 5.08 |  | Selectivity [1]: 377
17 | CC(c1ccccc1)n1c2ccccc2c2c(N)ncnc21 (configuration not stated) | 5.95 | 4.56 | 25 | 
18 | Cc1c(C)n([C@@H](C)c2ccccc2)c2nc(-c3cccc(Cl)c3)nc(N)c12 | 6.31 | < 4.52 | > 62 | 
19 | Cc1c(C)n([C@H](C)c2ccccc2)c2nc(-c3cccc(Cl)c3)nc(N)c12 | 8.12 | 4.79 | 2140 | solubility [2]: 2.8 µM (≈ 1.06 µg/mL)
20 | Cc1nc2nc(-c3ccccc3)[nH]c(N[C@@H](C)c3ccccc3)c-2c1C |  |  |  | Selectivity [1]: > 47
21 | Cc1c(C)n([C@H](C)c2ccccc2)c2nc(-c3ccc(Cl)cc3)nc(O)c12 | < 4.52 | < 4.52 |  | 
22 | Cc1c(C)n([C@H](C)c2ccccc2)c2ncnc(N[C@H](C)c3ccccc3)c12 |  | < 4.52 |  | 
23 | Oc1ncnc2c1c1ccccc1n2-c1ccccc1 |  |  |  | Kb [5]: 3.4 µM; inhibition [6]: < 20%; Kb [7]: 2.5 µM
24 | Cc1[nH]c2nc(-c3ccccc3)nc(N[C@@H](C)c3ccccc3)c2c1C | 6.19 | < 4.52 |  | 
25 | Cc1c(C)n([C@H](C)c2ccccc2)c2nc(-c3ccc(Cl)cc3)nc(N)c12 | 7.30 | < 4.52 | > 600 | solubility [2]: 2.2 µM (≈ 0.829 µg/mL); solubility [3]: 7.2 µM (≈ 2.71 µg/mL)
26 | Cc1c(C)n([C@H](C)c2ccccc2)c2nc(-c3ccccc3)nc(N)c12 | 6.78 | 4.09 | 490 | 
27 | Cc1ccc([C@H](C)n2c3ccccc3c3c(N)nc(-c4ccccc4)nc32)cc1 | 6.53 | < 4.52 | > 101 | 

Second part, led by results:

Row | pKi (Adenosine receptor A1) | pKi (Adenosine receptor A2a) | Selectivity ratio [1] | Structure (SMILES) | other results
28 | 8.33 | 5.43 | 789 | Cc1c(C)n([C@@H](C)c2ccccc2)c2nc(-c3ccccc3)nc(N)c12 | solubility [2]: 0.26 µM (≈ 0.089 µg/mL)
29 | 8.59 | 5.21 |  | C[C@H](c1ccccc1)n1c2ccccc2c2c(N)nc(-c3ccccc3)nc21 | solubility [2]: 0.48 µM (≈ 0.175 µg/mL); solubility [3]: 1.5 µM (≈ 0.547 µg/mL)
30 | < 4.52 | < 4.52 |  | C[C@@H](c1ccccc1)n1c2ccccc2c2c(O)nc(-c3ccccc3)nc21 | 
31 | 7.85 | 4.67 | 1530 | Cc1ccc([C@@H](C)n2c3ccccc3c3c(N)nc(-c4ccccc4)nc32)cc1 | 
32 | 6.49 | < 4.52 | > 94 | C[C@@H](Cc1ccccc1)n1c2ccccc2c2c(N)nc(-c3ccccc3)nc21 | 
33 | < 4.52 | < 4.52 |  | Cc1c(C)n([C@@H](C)c2ccccc2)c2nc(-c3ccc(Cl)cc3)[nH]c(=O)c12 | 
34 | 6.56 | < 4.52 | > 110 | Cc1c(C)n([C@@H](C)c2ccccc2)c2nc(-c3ccccc3Cl)nc(N)c12 | 
35 | 7.08 | < 5.00 | > 120 | COc1cccc(-c2nc(N)c3c(C)c(C)n([C@H](C)c4ccccc4)c3n2)c1 | 
36 | 3.90 | 3.46 |  | O=C1Nc2nc[nH]c(=O)c2C12CCCC2 | 
37 | < 4.52 | < 4.52 |  | C[C@H](c1ccccc1)N1C(=O)C2(CCCC2)c2c(O)nc(-c3ccccc3)nc21 | 
